Screening results (PubChem)
In the library only some 1.6% were active in any assay of this set; here they are far more common.
DNA FID counter = compounds displacing fluorescent DNA intercalator, primary screen, artefact control for HCV NS3 helicase inhibitor project, biochemical, FID fluorescence; DNA fluorescent intercalator displacement; inhibition, % at 7.9 µM; hit rate 0.17% among 290,000; AID 1845, 2009; in the data active means inhibition above about 37%;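 further: higher means more ethidium bromide displaced from hairpin DNA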
Neddyl block = inhibitors of cullin neddylation, primary screen, biochemical, TR-FRET, uHTS, NAE and Ubc12; hit rate 0.58% among 360,000; AID 651699, 2012; calls only at 25 µM; in the data active means inhibition above about 36%
UBC13 polyUb = UBC13 polyubiquitin chain formation inhibitors, primary screen, biochemical, TR-FRET, uHTS | Ubiquitin-conjugating enzyme E2 N (Homo sapiens), P61088 | hit rate 0.47% among 330,000 | AID 485273, 2010 | inhibition, % at 20 µM; in the data active means inhibition above about 45%, passing the limit was not always enough
RAD52 inh = RAD52 DNA annealing inhibitors, primary screen, biochemical, FRET, single point, set 2; DNA repair protein RAD52 homolog (Homo sapiens), P43351; recombinant RAD52 DNA annealing, FRET fluorescence; inhibition, % at 18.7 µM; hit rate 0.46% among 360,000; AID 651710, 2012;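 active means every replicate showing at least 50% inhibition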
Apaf-1 inh = inhibitors of human Apaf-1 apoptosome, primary screen, biochemical, DEVD-Rh110 fluorescence, uHTS; reconstituted apoptosome caspase-3 activity; inhibition, % at 20 µM; AID 489030, 2010; Apoptotic protease-activating factor 1 (Homo sapiens), O14727; hit rate 0.71% among 330,000; active means inhibition of at least 40% at 20 µM
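Assay system – apoptosome proteins · Medium – Hepes buffer, pH 7.5 · Also added – cytochrome c with DEVD-Rh110 · Timing – 30 min compound preincubation, 50 min activation, room temperature · Detection – Rh110 fluorescence, excitation 480 nm, emission 540 nm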
RAD54 branch = inhibitors of human RAD54 branch migration, primary screen, biochemical, fluorescence, single point; DNA repair and recombination protein RAD54-like (Homo sapiens), Q92698; RAD54 Holliday junction branch migration, FAM/BHQ fluorescence; inhibition, % at 10.4 µM; hit rate 0.14% among 360,000; AID 602329, 2012;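 active means mean normalized replicate activity at least 40 and at least half of replicates scoring 40 or more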;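 further: inhibitors cause a drop in the FAM fluorescence signal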
Neddyl inh conf = blockade of NEDD8 conjugation to cullin – biochemical, TR-FRET, single concentration, confirmation; calls only at 25 µM; AID 652217, 2013; hit rate 13% among 1,800; shares compounds with Neddyl block; TR-FRET cullin neddylation biochemical assay; in the data active means inhibition above about 40%;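 further: neddylation substrate is the cullin 1 ring ligase complex with SKP2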
Hits are given with their value.

Screening CCCNC(=O)N1CC2(CCN(C(=O)C3CCC3)CC2)c2c([nH]c3cc(OC)ccc23)[C@H]1CO returned RAD52 inh inactive.
Screening O=C(NN=Cc1ccc(O)cc1O)c1ccccc1NS(=O)(=O)c1cccs1 returned Neddyl block active, UBC13 polyUb inactive, RAD52 inh inactive, Apaf-1 inh inactive and RAD54 branch inactive.
COc1cccc(/C=C/C(=O)OCC(=O)Nc2nnc(-c3ccccc3)o2)c1 was read as Neddyl block active, UBC13 polyUb inactive, Apaf-1 inh inactive, RAD54 branch inactive and Neddyl inh conf inactive.
CC=Cc1ccc2n(c1=O)C[C@@H]1[C@@H](CO)[C@H](C(=O)NCc3ccccn3)[C@H]2N1CCC (mixture of isomers) was read as RAD52 inh 95.7 and RAD54 branch inactive.
`C[C@@H]1CCCCO[C@H](CN(C)Cc2ccccc2)[C@H](C)CN([C@@H](C)CO)C(=O)c2cc(NS(=O)(=O)c3ccc(Cl)cc3)ccc2O1` gave RAD52 inh 54.4 and RAD54 branch inactive.
Screening O=C(OCCNc1nc(-c2ccccc2)nc2ccccc12)c1cccnc1 returned DNA FID counter inactive, Neddyl block inactive, UBC13 polyUb inactive, RAD52 inh inactive and Apaf-1 inh inactive.
COc1ccccc1C(c1nnnn1CS(=O)(=O)c1ccc(C)cc1)N1CCSCC1 (stereo not drawn) was read as DNA FID counter inactive, Neddyl block inactive, UBC13 polyUb inactive, Apaf-1 inh inactive and RAD54 branch inactive.
O=C(NCc1ccco1)c1cccn2c(=O)c3cc4ccccc4cc3nc12 was read as DNA FID counter inactive.
Screening O=C1c2ccccc2C(=O)c2c1ccc1c(=O)n(C3CCCCC3)[nH]c21 returned DNA FID counter inactive, Neddyl block inactive, UBC13 polyUb inactive, RAD52 inh inactive, Apaf-1 inh inactive and RAD54 branch inactive.
For O=C(NC[C@@H]1CC[C@H]2[C@H](CN2Cc2cccc(Cl)c2)O1)C1CCC1 the results were RAD52 inh inactive.
For COCCCNC(=S)NNC(=O)c1ccccc1Br the results were DNA FID counter inactive, Neddyl block inactive, UBC13 polyUb inactive, RAD52 inh inactive and Apaf-1 inh inactive.
For CS(=O)(=O)c1ccc(Cl)c(NC(=O)COC(=O)CCCN2C(=O)c3cccc4cccc(c34)C2=O)c1 the results were Neddyl block active, UBC13 polyUb inactive, RAD52 inh inactive, Apaf-1 inh inactive, RAD54 branch inactive and Neddyl inh conf inactive.
Screening O=S(=O)(Cc1ccccc1)NCC[C@H]1CC[C@H](NS(=O)(=O)c2ccc(F)cc2)[C@@H](CO)O1 returned RAD52 inh inactive and RAD54 branch inactive.
COc1ccccc1NC(=S)N/N=C1\CC(C)(C)Oc2ccc(O)cc21 was read as DNA FID counter inactive, Neddyl block active, UBC13 polyUb inactive, RAD52 inh inactive, Apaf-1 inh inactive, RAD54 branch inactive and Neddyl inh conf inactive.
`CCOC(=O)C1CC(=O)c2cc(OC)c(OC)cc2C1` (stereo not drawn) gave DNA FID counter inactive, Neddyl block active, UBC13 polyUb inactive, RAD52 inh inactive, Apaf-1 inh inactive and RAD54 branch inactive.
`CN(C)CC(=O)N[C@@H]1CC[C@@H](CCn2cc(C3CCCCC3)nn2)O[C@@H]1CO` gave RAD52 inh inactive and RAD54 branch inactive.
C[C@H]1CN([C@@H](C)CO)C(=O)Cc2cc(NS(=O)(=O)c3ccccc3)ccc2O[C@@H]1CN(C)S(=O)(=O)c1cn(C)cn1 was read as RAD52 inh inactive and RAD54 branch inactive.
CCn1cc(C(=O)NCC2CCCO2)c(=O)c2cc(F)c(N3CCN(C)CC3)cc21 (stereo not drawn) was read as DNA FID counter inactive, UBC13 polyUb inactive, Apaf-1 inh inactive and RAD54 branch inactive.
COCCn1c(=N)c(S(=O)(=O)c2ccc(Br)cc2)cc2c(=O)n3ccccc3nc21 was read as DNA FID counter inactive, Neddyl block active, UBC13 polyUb inactive, RAD52 inh inactive, Apaf-1 inh inactive, RAD54 branch inactive and Neddyl inh conf inactive.
COc1ccc(S(=O)(=O)Nc2ccccc2C(=O)NCc2ccco2)cc1 was read as DNA FID counter inactive, Neddyl block active, UBC13 polyUb inactive, Apaf-1 inh inactive, RAD54 branch inactive and Neddyl inh conf active.
For C[C@@H]1CCCCO[C@@H](CN(C)S(=O)(=O)c2ccccc2)[C@H](C)CN([C@@H](C)CO)C(=O)c2cc(NC(=O)Nc3ccc(C(F)(F)F)cc3)ccc2O1 the results were RAD52 inh inactive and RAD54 branch inactive.
For COCC(=O)N1C[C@H](C)[C@H](OC)CN(C)C(=O)c2cc(NS(C)(=O)=O)ccc2OC[C@H]1C the results were RAD52 inh inactive and RAD54 branch inactive.
Screening CCCOc1ccc(C(=O)NC(=S)N2CCN(c3cc4c(cc3F)c(=O)c(C(=O)O)cn4CC)CC2)cc1 returned DNA FID counter inactive, Neddyl block active, UBC13 polyUb inactive, RAD52 inh inactive, Apaf-1 inh inactive, RAD54 branch inactive and Neddyl inh conf inactive.
NCCCC[C@H]1CNC(=O)C(=O)N1CCc1cc(C(F)(F)F)cc(C(F)(F)F)c1 was read as Neddyl block inactive, UBC13 polyUb inactive, RAD52 inh inactive, Apaf-1 inh inactive and RAD54 branch inactive.
For CCC(=O)N1[C@@H]2c3cccc(=O)n3C[C@H]1[C@H](CO)[C@H]2C(=O)N1CCc2ccccc2C1 the results were RAD52 inh inactive and RAD54 branch inactive.
Oc1[nH]c2c(Cl)cc(Cl)cc2c1N=NC(=S)NCC1CCCO1 (stereo not drawn) was read as DNA FID counter inactive, Neddyl block inactive, UBC13 polyUb inactive and Apaf-1 inh inactive.
`NC(=S)N=Nc1c(O)[nH]c2ccc(F)cc12` gave DNA FID counter inactive, Neddyl block inactive, UBC13 polyUb 50, RAD52 inh inactive and Apaf-1 inh inactive.
